Measured values taken from ChEMBL document CHEMBL4020703, “Epigallocatechin-3-gallate inhibits bacterial virulence and invasion of host cells” (Bioorg Med Chem, 2017).
pIC50: −log10 of the molar value. Activity calls are given as the source filed them. No cut-off for these calls is given here.

Assays:
[1] = tested on: Salmonella enterica subsp. enterica serovar Typhimurium; test: Inhibition of SPI-1 T3SS in Salmonella typhimurium assessed as reduction in SPI-1 T3SS substrates by measuring SopB protein level at 5 to 100 uM after 4 hrs by Coomassie staining based SDS-PAGE method
Procedure, shortened: (§1)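 Overnight S. Typhimurium cultures were diluted 1:30 into LB (10 g/L NaCl) and grown 4 h with or without compound. Culture supernatant (1 mL) was precipitated overnight at 4 °C with TCA (10% final). Pellets were spun at 14,000 rpm for 30 min, acetone-washed, and dried. Proteins were resolved on 4–20% SDS-PAGE, Coomassie-stained, and imaged.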

HeLa [2] = test: Inhibition of SPI-1 T3SS in Salmonella typhimurium infected in human HeLa cells assessed as reduction in bacterial invasion at 100 uM after 30 mins by immunofluorescence analysis; format: cell-based; settings: Salmonella enterica subsp. enterica serovar Typhimurium
Procedure, shortened: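 HeLa cells on glass coverslips were infected and stained as for the flow protocol (MOI 10, 30 min, gentamicin chase, anti-Salmonella serum/AlexaFluor 488), with nuclei counterstained by TOPRO-3. Extracellular bacteria were imaged without permeabilisation or gentamicin.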

HeLa [3] = test: Inhibition of SPI-1 T3SS in Salmonella typhimurium infected in human HeLa cells assessed as reduction in bacterial invasion at 100 uM after 30 mins by flow cytometry; format: cell-based; settings: Salmonella enterica subsp. enterica serovar Typhimurium
Procedure, shortened: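 Strain IR715 was pre-grown 4 h in LB (1/33 dilution) with compound or DMSO, then added to HeLa cells (DMEM/10% FBS) at MOI 10 with compound. Plates were spun 5 min at 1000×g, infected 30 min at 37 °C, then given gentamicin 100 ug/mL for 30 min. Cells were fixed, saponin-permeabilised, stained with anti-Salmonella serum plus AlexaFluor 488 secondary, and 30,000 cells counted. Values normalised to DMSO; triplicate.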

[4] = tested on: Salmonella enterica subsp. enterica serovar Typhimurium; test: Inhibition of SPI-1 T3SS in Salmonella typhimurium assessed as reduction in SPI-1 T3SS substrates by measuring SipA protein level at 5 to 100 uM after 4 hrs by Coomassie staining based SDS-PAGE method; procedure, shortened: as §1
[5] = tested on: Salmonella enterica subsp. enterica serovar Typhimurium; test: Inhibition of SPI-1 T3SS in Salmonella typhimurium assessed as reduction in SPI-1 T3SS substrates by measuring FliD protein level at 5 to 100 uM after 4 hrs by Coomassie staining based SDS-PAGE method; procedure, shortened: as §1
[6] = tested on: Salmonella enterica subsp. enterica serovar Typhimurium; test: Inhibition of SPI-1 T3SS in Salmonella typhimurium assessed as reduction in SPI-1 T3SS substrates by measuring FliC protein level at 5 to 100 uM after 4 hrs by Coomassie staining based SDS-PAGE method; procedure, shortened: as §1
Salmonella typhimurium [7] = test: Effect on SopE2-CPG2-HA fusion protein expression expressed in Salmonella typhimurium using Glu-CyFur as substrate at 0.39 to 100 uM after 4 hrs by fluorescence assay; format: ADME; settings: salmonella enterica subsp. enterica serovar typhimurium
Procedure, shortened: (§2)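 SopE2-CPG2-HA reporter strain grown overnight at 37 °C in LB (10 g/L NaCl) with 50 μg/mL ampicillin, diluted 1:30, then grown 4 h with compound or DMSO/H2O control (<1% of volume). Bacterial lysates were examined for reporter level.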

Salmonella typhimurium [8] = test: Effect on growth of Salmonella typhimurium at 100 uM; settings: salmonella enterica subsp. enterica serovar typhimurium
[9] = tested on: Salmonella enterica subsp. enterica serovar Typhimurium; test: Inhibition of SPI-1 T3SS in Salmonella typhimurium assessed as reduction in SPI-1 T3SS substrates by measuring SipB protein level at 5 to 100 uM after 4 hrs by Coomassie staining based SDS-PAGE method; procedure, shortened: as §1
[10] = tested on: Salmonella enterica subsp. enterica serovar Typhimurium; test: Inhibition of SPI-1 T3SS in Salmonella typhimurium assessed as reduction in SPI-1 T3SS substrates by measuring SipC protein level at 5 to 100 uM after 4 hrs by Coomassie staining based SDS-PAGE method; procedure, shortened: as §1
Salmonella typhimurium [11] = test: Effect on SopE2-CPG2-HA fusion protein expression expressed in Salmonella typhimurium at 0.39 to 100 uM after 4 hrs by Western blot method; format: ADME; settings: salmonella enterica subsp. enterica serovar typhimurium; procedure, shortened: as §2
[12] = Inhibition of SPI-1 T3SS in Salmonella typhimurium expressing SopE2-CPG2-HA fusion protein assessed as reduction in type 3 protein secretion using Glu-CyFur as substrate after 4 hrs by fluorescence assay; set-up: species or system Salmonella enterica subsp. enterica serovar Typhimurium
Procedure, shortened: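 Reporter strain was grown 4 h at 37 °C with compound after a 1:30 dilution, and OD600 was checked. Culture supernatant was mixed with 50 mM Tris, 0.1 mM ZnCl2, pH 7.4, 0.1% Brij-97 and 10 μM Glu-CyFur. Fluorescence (ex 563/em 610 nm) was read kinetically for 2 h. Inhibition came from the rate versus DMSO/H2O control, and IC50 from an exponential decay fit.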

[13] = tested on: Salmonella enterica subsp. enterica serovar Typhimurium; test: Inhibition of SPI-1 T3SS in Salmonella typhimurium assessed as reduction in SPI-1 T3SS substrates by measuring FliD protein level at 100 uM after 4 hrs by Coomassie staining based SDS-PAGE method; procedure, shortened: as §1
[14] = tested on: Salmonella enterica subsp. enterica serovar Typhimurium; test: Inhibition of SPI-1 T3SS in Salmonella typhimurium assessed as reduction in SPI-1 T3SS substrates by measuring FliC protein level at 100 uM after 4 hrs by Coomassie staining based SDS-PAGE method; procedure, shortened: as §1
[15] = tested on: Salmonella enterica subsp. enterica serovar Typhimurium; test: Inhibition of SPI-1 T3SS in Salmonella typhimurium assessed as reduction in SPI-1 T3SS substrates by measuring SipC protein level at 100 uM after 4 hrs by Coomassie staining based SDS-PAGE method; procedure, shortened: as §1
[16] = tested on: Salmonella enterica subsp. enterica serovar Typhimurium; test: Inhibition of SPI-1 T3SS in Salmonella typhimurium assessed as reduction in SPI-1 T3SS substrates by measuring SopB protein level at 100 uM after 4 hrs by Coomassie staining based SDS-PAGE method; procedure, shortened: as §1
[17] = tested on: Salmonella enterica subsp. enterica serovar Typhimurium; test: Inhibition of SPI-1 T3SS in Salmonella typhimurium assessed as reduction in SPI-1 T3SS substrates by measuring SipA protein level at 100 uM after 4 hrs by Coomassie staining based SDS-PAGE method; procedure, shortened: as §1
[18] = tested on: Salmonella enterica subsp. enterica serovar Typhimurium; test: Inhibition of SPI-1 T3SS in Salmonella typhimurium assessed as reduction in SPI-1 T3SS substrates by measuring SipB protein level at 100 uM after 4 hrs by Coomassie staining based SDS-PAGE method; procedure, shortened: as §1

Row | Structure (SMILES) | inhibition [1] | inhibition (HeLa [2]) | inhibition (HeLa [3]) | inhibition [4] | inhibition [5] | inhibition [6] | Activity (Salmonella typhimurium [7]) | Activity (Salmonella typhimurium [8]) | inhibition [9] | inhibition [10] | Activity (Salmonella typhimurium [11]) | pIC50 [12] | inhibition [13] | inhibition [14] | inhibition [15] | inhibition [16] | inhibition [17] | inhibition [18]
1 | O=C(O[C@@H]1Cc2c(O)cc(O)cc2O[C@@H]1c1cc(O)c(O)c(O)c1)c1cc(O)c(O)c(O)c1 [EPIGALOCATECHIN GALLATE] | Dose-dependent effect | Active | Active | Dose-dependent effect | Active | Active | Non-Toxic | Non-Toxic | Dose-dependent effect | Dose-dependent effect | Non-Toxic | 5.67 | – | – | – | – | – | –
2 | O=C(N/N=C/c1cc(Br)cc(Br)c1O)c1ccc([N+](=O)[O-])cc1 | Active | – | – | Active | Active | Active | – | – | Active | Active | – | – | – | – | – | – | – | –
3 | O=C(O[C@@H]1Cc2c(O)cc(O)cc2O[C@@H]1c1ccc(O)c(O)c1)c1cc(O)c(O)c(O)c1 | Dose-dependent effect | – | – | Dose-dependent effect | Active | Active | – | – | Dose-dependent effect | Dose-dependent effect | – | – | – | – | – | – | – | –
4 | O=c1cc(-c2ccccc2)oc2cc(O)c(O)c(O)c12 | Active | – | – | Active | Active | Active | – | – | Active | Active | – | – | – | – | – | – | – | –
5 | O=c1cc(-c2ccccc2)oc2cc(O)cc(O)c12 | – | – | – | – | – | – | – | – | – | – | – | – | inactive | inactive | inactive | inactive | inactive | inactive
